Experiments:
786-0 = experiment: Growth inhibition of human 786-0 cells assessed as cell growth at 10^-5 M after 48 hrs by sulforhodamine B assay relative to control; type: functional; conditions: 786-0, 48 h, read-out: Activity
Outline: (§1)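 NCI-60 single-dose screen at 10^-5 M. Cells grown in RPMI 1640 with 5% FBS and 2 mM L-glutamine, plated at 5,000–40,000 cells/well according to doubling time, and preincubated 24 h at 37°C, 5% CO2. Compound dissolved in DMSO and added. Exposure 48 h. Adherent cells fixed with cold TCA (10% final), suspension cells with 16% final TCA. Read-out is 0.4% SRB staining, dye solubilised in 10 mM Tris, absorbance at 515 nm. Percent growth is calculated against the time-zero plate and untreated control.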

SK-OV-3 = experiment: Growth inhibition of human SKOV3 cells assessed as cell growth at 10^-5 M after 48 hrs by sulforhodamine B assay relative to control; type: functional; conditions: SK-OV-3, 48 h, read-out: Activity; outline: as §1
[1] = Growth inhibition of human NCI-ADR-RES cells assessed as cell growth at 10^-5 M after 48 hrs by sulforhodamine B assay relative to control; type: functional; conditions: read-out: Activity; outline: as §1
OVCAR-8 = experiment: Growth inhibition of human OVCAR8 cells assessed as cell growth at 10^-5 M after 48 hrs by sulforhodamine B assay relative to control; type: functional; conditions: OVCAR-8, 48 h, read-out: Activity; outline: as §1
OVCAR-3 = experiment: Growth inhibition of human OVCAR3 cells assessed as cell growth at 10^-5 M after 48 hrs by sulforhodamine B assay relative to control; type: functional; conditions: OVCAR-3, 48 h, read-out: Activity; outline: as §1
IGROV-1 = experiment: Growth inhibition of human IGROV1 cells assessed as cell growth at 10^-5 M after 48 hrs by sulforhodamine B assay relative to control; type: functional; conditions: IGROV-1, 48 h, read-out: Activity; outline: as §1
SNB-19 = experiment: Growth inhibition of human SNB19 cells assessed as cell growth at 10^-5 M after 48 hrs by sulforhodamine B assay relative to control; type: functional; conditions: SNB-19, 48 h, read-out: Activity; outline: as §1
SF-268 = experiment: Growth inhibition of human SF268 cells assessed as cell growth at 10^-5 M after 48 hrs by sulforhodamine B assay relative to control; type: functional; conditions: SF-268, 48 h, read-out: Activity; outline: as §1
HT-29 = experiment: Growth inhibition of human HT-29 cells assessed as cell growth at 10^-5 M after 48 hrs by sulforhodamine B assay relative to control; type: functional; conditions: HT-29, 48 h, read-out: Activity; outline: as §1
HCT-116 = experiment: Growth inhibition of human HCT116 cells assessed as cell growth at 10^-5 M after 48 hrs by sulforhodamine B assay relative to control; type: functional; conditions: HCT-116, 48 h, read-out: Activity; outline: as §1
[2] = Growth inhibition of human HCC2998 cells assessed as cell growth at 10^-5 M after 48 hrs by sulforhodamine B assay relative to control; type: functional; conditions: HCC 2998, 48 h, read-out: Activity; outline: as §1
COLO 205 = experiment: Growth inhibition of human COLO205 cells assessed as cell growth at 10^-5 M after 48 hrs by sulforhodamine B assay relative to control; type: functional; conditions: COLO 205, 48 h, read-out: Activity; outline: as §1
HOP-92 = experiment: Growth inhibition of human HOP92 cells assessed as cell growth at 10^-5 M after 48 hrs by sulforhodamine B assay relative to control; type: functional; conditions: HOP-92, 48 h, read-out: Activity; outline: as §1
A549 = experiment: Growth inhibition of human A549 cells assessed as cell growth at 10^-5 M after 48 hrs by sulforhodamine B assay relative to control; type: functional; conditions: A549, 48 h, read-out: Activity; outline: as §1
RPMI-8226 = experiment: Growth inhibition of human RPMI8226 cells assessed as cell growth at 10^-5 M after 48 hrs by sulforhodamine B assay relative to control; type: functional; conditions: RPMI-8226, 48 h, read-out: Activity; outline: as §1
K562 = experiment: Growth inhibition of human K562 cells assessed as cell growth at 10^-5 M after 48 hrs by sulforhodamine B assay relative to control; type: functional; conditions: K562, 48 h, read-out: Activity; outline: as §1
Vitamin D3 receptor = target: T1, Vitamin D3 receptor (Homo sapiens, UniProt P11473); experiment: Inhibition of human vitamin D3 receptor
T1 sequence (P11473 whole entry): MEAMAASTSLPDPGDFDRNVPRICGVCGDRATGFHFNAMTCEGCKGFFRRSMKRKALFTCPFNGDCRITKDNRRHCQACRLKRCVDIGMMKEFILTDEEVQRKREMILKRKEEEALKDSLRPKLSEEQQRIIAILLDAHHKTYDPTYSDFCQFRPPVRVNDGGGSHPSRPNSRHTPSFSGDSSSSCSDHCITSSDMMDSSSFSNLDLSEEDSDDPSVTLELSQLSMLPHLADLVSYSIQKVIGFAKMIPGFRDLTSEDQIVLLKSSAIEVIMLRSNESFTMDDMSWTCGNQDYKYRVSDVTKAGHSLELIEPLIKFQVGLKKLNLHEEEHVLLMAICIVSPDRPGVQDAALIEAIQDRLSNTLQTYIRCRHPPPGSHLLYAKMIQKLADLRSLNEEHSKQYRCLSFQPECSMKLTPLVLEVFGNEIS

CCRF-CEM = experiment: Growth inhibition of human CCRF-CEM cells assessed as cell growth at 10^-5 M after 48 hrs by sulforhodamine B assay relative to control; type: functional; conditions: read-out: Activity; outline: as §1
[3] = target: Proto-oncogene tyrosine-protein kinase Src (Homo sapiens, UniProt P12931); experiment: Inhibition of human SRC
Sequence of Proto-oncogene tyrosine-protein kinase Src (P12931 2-536 limits assumed): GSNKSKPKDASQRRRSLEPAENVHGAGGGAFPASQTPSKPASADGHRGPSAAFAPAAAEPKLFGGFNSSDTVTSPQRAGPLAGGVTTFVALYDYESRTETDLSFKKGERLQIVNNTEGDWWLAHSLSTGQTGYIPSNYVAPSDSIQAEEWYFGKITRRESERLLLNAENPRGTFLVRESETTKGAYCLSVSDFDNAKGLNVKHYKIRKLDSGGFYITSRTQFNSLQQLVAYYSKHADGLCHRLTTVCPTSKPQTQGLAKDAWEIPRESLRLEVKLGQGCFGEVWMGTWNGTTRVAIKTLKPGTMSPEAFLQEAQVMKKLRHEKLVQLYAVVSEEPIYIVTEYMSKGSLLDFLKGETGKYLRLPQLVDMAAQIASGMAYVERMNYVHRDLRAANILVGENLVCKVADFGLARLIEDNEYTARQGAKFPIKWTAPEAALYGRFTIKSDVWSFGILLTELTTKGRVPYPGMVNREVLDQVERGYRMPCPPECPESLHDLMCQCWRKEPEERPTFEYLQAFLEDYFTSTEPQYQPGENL

[4] = target: Mitogen-activated protein kinase 1 (Homo sapiens, UniProt P28482); experiment: Inhibition of human MAPK1
Sequence of Mitogen-activated protein kinase 1 (P28482 whole entry): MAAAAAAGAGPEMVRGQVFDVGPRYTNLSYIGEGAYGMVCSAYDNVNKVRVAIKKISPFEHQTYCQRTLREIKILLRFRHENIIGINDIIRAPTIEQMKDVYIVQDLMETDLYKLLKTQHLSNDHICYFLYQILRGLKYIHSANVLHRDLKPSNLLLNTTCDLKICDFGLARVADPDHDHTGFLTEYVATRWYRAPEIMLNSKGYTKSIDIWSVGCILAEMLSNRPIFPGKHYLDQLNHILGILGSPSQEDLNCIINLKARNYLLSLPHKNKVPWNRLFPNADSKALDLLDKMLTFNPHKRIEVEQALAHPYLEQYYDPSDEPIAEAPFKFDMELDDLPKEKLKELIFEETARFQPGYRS

T47D = experiment: Growth inhibition of human T47D cells assessed as cell growth at 10^-5 M after 48 hrs by sulforhodamine B assay relative to control; type: functional; conditions: read-out: Activity
Outline: (§2)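 NCI-60 single-dose screen, 10^-5 M final. Cells grown in RPMI 1640 with 5% FBS and 2 mM L-glutamine, seeded at 5,000–40,000 cells/well by doubling time. Preincubated 24 h at 37°C, 5% CO2. Compound in DMSO, diluted in medium with gentamicin, then 48 h exposure. Fixed with cold TCA, SRB stained, A515 read. Percent growth vs untreated control, time-zero plate corrected.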

BT-549 = experiment: Growth inhibition of human BT549 cells assessed as cell growth at 10^-5 M after 48 hrs by sulforhodamine B assay relative to control; type: functional; conditions: BT-549, 48 h, read-out: Activity; outline: as §1
[5] = Growth inhibition of human Hs 578T cells assessed as cell growth at 10^-5 M after 48 hrs by sulforhodamine B assay relative to control; type: functional; conditions: read-out: Activity; outline: as §1
PC-3 = experiment: Growth inhibition of human PC3 cells assessed as cell growth at 10^-5 M after 48 hrs by sulforhodamine B assay relative to control; type: functional; conditions: PC-3, 48 h, read-out: Activity; outline: as §1
UO-31 = experiment: Growth inhibition of human UO31 cells assessed as cell growth at 10^-5 M after 48 hrs by sulforhodamine B assay relative to control; type: functional; conditions: UO-31, 48 h, read-out: Activity; outline: as §2
RXF 393 = experiment: Growth inhibition of human RXF393 cells assessed as cell growth at 10^-5 M after 48 hrs by sulforhodamine B assay relative to control; type: functional; conditions: RXF 393, 48 h, read-out: Activity; outline: as §1

SMILES | growth at 10 µM (786-0) | growth at 10 µM (SK-OV-3) | growth at 10 µM [1] | growth at 10 µM (OVCAR-8) | growth at 10 µM (OVCAR-3) | growth at 10 µM (IGROV-1) | growth at 10 µM (SNB-19) | growth at 10 µM (SF-268) | growth at 10 µM (HT-29) | growth at 10 µM (HCT-116) | growth at 10 µM [2] | growth at 10 µM (COLO 205) | growth at 10 µM (HOP-92) | growth at 10 µM (A549) | growth at 10 µM (RPMI-8226) | growth at 10 µM (K562) | Ki (Vitamin D3 receptor) | growth at 10 µM (CCRF-CEM) | Ki [3] | Ki [4] | also measured
CN1CCN(C(=O)Cn2c(-c3ccc(Cl)cc3)csc2=N)CC1 | 97% | 92.5% | 98% | 96.8% | 101% | 93.1% | 92.7% | 98.4% | 96% | 94.4% | 97.5% | 101% | 77.6% | 90.1% | 79.1% | 73.1% | 3.66 µM | 89.1% | 3.23 µM | 8.84 µM | growth at 10 µM (T47D): 78.4%; growth at 10 µM (BT-549): 104%; growth at 10 µM [5]: 106%; growth at 10 µM (PC-3): 83.3%; growth at 10 µM (UO-31): 89.2%; growth at 10 µM (RXF 393): 108%
Cc1ccc(-c2csc(=N)n2CC(=O)N2CCOCC2)cc1 | 97.9% | 114% | 94.4% | 108% | 108% | 112% | 106% | 101% | 109% | 101% | 98.9% | 113% | 68.3% | 94.1% | 92.8% | 100% | 13.7 µM | 101% | 13.3 µM | 9.78 µM | growth at 10 µM (T47D): 97.4%; growth at 10 µM (BT-549): 99.3%; growth at 10 µM [5]: 118%; growth at 10 µM (PC-3): 78.9%; growth at 10 µM (UO-31): 95.3%; growth at 10 µM (RXF 393): 94.5%
CN1CCN(C(=O)Cn2c(-c3ccccc3)csc2=N)CC1 | 101% | 89.2% | 92.6% | 92.9% | 95.4% | 93.2% | 93.7% | 96.2% | 83.8% | 91.6% | 101% | 103% | 73.8% | 92% | 92.5% | 98.2% | 28.3 µM | 97.6% | 7.91 µM | 4.89 µM | growth at 10 µM (T47D): 78%; growth at 10 µM (BT-549): 92.6%; growth at 10 µM [5]: 88.2%; growth at 10 µM (PC-3): 82.1%; growth at 10 µM (UO-31): 78.8%; growth at 10 µM (RXF 393): 97.3%
N=c1scc(-c2ccccc2)n1CC(=O)N1CCOCC1 | 102% | 92.3% | 105% | 94.8% | 97% | 86.7% | 98.3% | 104% | 106% | 98.6% | 104% | 107% | 70% | 102% | 95.4% | 89.2% | 24.4 µM | 98.6% | 20.2 µM | 13.8 µM | growth at 10 µM (T47D): 88.8%; growth at 10 µM (BT-549): 103%; growth at 10 µM [5]: 101%; growth at 10 µM (PC-3): 81.3%; growth at 10 µM (UO-31): 58%; growth at 10 µM (RXF 393): 98.7%
N=c1scc(-c2ccc(Cl)cc2)n1CC(=O)N1CCOCC1 | 95.5% | 90% | 98.3% | 101% | 108% | 90.4% | 91.2% | 102% | 94.2% | 87.4% | 99.9% | 101% | 81.8% | 84.6% | 78.7% | 70.9% | 4.13 µM | 91.3% | 16.7 µM | 9.18 µM | growth at 10 µM (T47D): 69.7%; growth at 10 µM (BT-549): 95.5%; growth at 10 µM [5]: 105%; growth at 10 µM (PC-3): 79.2%; growth at 10 µM (UO-31): 86.1%; growth at 10 µM (RXF 393): 110%

— ChEMBL document CHEMBL2434944, “Novel acetamidothiazole derivatives: synthesis and in vitro anticancer evaluation” (Eur J Med Chem, 2013)
